From ChEMBL document CHEMBL4229515, “A novel synthesis of 2-arylbenzimidazoles in molecular sieves-MeOH system and their antitubercular activity” (Bioorg Med Chem, 2018)

Assays:
Mus musculus [1] = test: Acute toxicity in Swiss albino mouse assessed as effect on ALKP levels at 1000 mg/kg, po after 7 days (reference value: 219.20 +/- 5.9 U/L); assay type: organism-based; conditions: in vivo, 168 h
Mus musculus [2] = test: Acute toxicity in Swiss albino mouse assessed as effect on absolute spleen weight at 5 to 1000 mg/kg, po after 7 days; assay type: organism-based; conditions: in vivo, 168 h
Outline: (§1)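 Single acute oral dose of 5, 50, 300 or 1000 mg/kg body weight, with an untreated control group; n=6 mice per group. Animals observed for 7 days for morbidity, mortality, behaviour and body weight. At the end, blood and serum were analysed, and organs were examined grossly with absolute and relative weights. Data are mean±SE; P<0.05 was taken as significant versus control and the lower-dose groups.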

Mus musculus [3] = test: Acute toxicity in Swiss albino mouse assessed as effect on relative kidney weight at 5 to 1000 mg/kg, po after 7 days; assay type: organism-based; conditions: in vivo, 168 h; outline: as §1
Mus musculus [4] = test: Acute toxicity in Swiss albino mouse assessed as effect on ALKP levels at 5 mg/kg, po after 7 days (reference value: 219.20 +/- 5.9 U/L); assay type: organism-based; conditions: in vivo, 168 h
Mus musculus [5] = test: Acute toxicity in Swiss albino mouse assessed as effect on albumin levels at 1000 mg/kg, po after 7 days (reference value: 3.53 +/- 0.35 mg/dL); assay type: organism-based; conditions: in vivo, 168 h
Mus musculus [6] = test: Acute toxicity in Swiss albino mouse assessed as effect on tissue protein levels at 1000 mg/kg, po after 7 days (reference value: 0.06 +/- 0.004 mg/mL); assay type: organism-based; conditions: in vivo, 168 h
Mus musculus [7] = test: Acute toxicity in Swiss albino mouse assessed as effect on albumin levels at 50 mg/kg, po after 7 days (reference value: 3.53 +/- 0.35 mg/dL); assay type: organism-based; conditions: in vivo, 168 h
Mus musculus [8] = test: Acute toxicity in Swiss albino mouse assessed as effect on absolute kidney weight at 5 to 1000 mg/kg, po after 7 days; assay type: organism-based; conditions: in vivo, 168 h; outline: as §1
Mus musculus [9] = test: Acute toxicity in Swiss albino mouse assessed as effect on GSH levels per mg of tissue protein at 50 mg/kg, po after 7 days (reference value: 17.64 +/- 1.03 micromol); assay type: organism-based; conditions: in vivo, 168 h
Mus musculus [10] = test: Acute toxicity in Swiss albino mouse assessed as effect on serum protein levels at 5 mg/kg, po after 7 days (reference value: 0.10 +/- 0.004 mg/mL); assay type: organism-based; conditions: in vivo, 168 h
Mus musculus [11] = test: Acute toxicity in Swiss albino mouse assessed as effect on GSH levels per mg of tissue protein at 300 mg/kg, po after 7 days (reference value: 17.64 +/- 1.03 micromol); assay type: organism-based; conditions: in vivo, 168 h
Mus musculus [12] = test: Acute toxicity in Swiss albino mouse assessed as effect on SGPT levels at 5 mg/kg, po after 7 days (reference value: 16.08 +/- 1.38 U/L); assay type: organism-based; conditions: in vivo, 168 h
Mus musculus [13] = test: Acute toxicity in Swiss albino mouse assessed as effect on cholesterol levels at 5 mg/kg, po after 7 days (reference value: 89.73 +/- 10.76 mg/dL); assay type: organism-based; conditions: in vivo, 168 h
Mus musculus [14] = test: Acute toxicity in Swiss albino mouse assessed as effect on absolute heart weight at 5 to 1000 mg/kg, po after 7 days; assay type: organism-based; conditions: in vivo, 168 h; outline: as §1
Mus musculus [15] = test: Acute toxicity in Swiss albino mouse assessed as effect on serum protein levels at 300 mg/kg, po after 7 days (reference value: 0.10 +/- 0.004 mg/mL); assay type: organism-based; conditions: in vivo, 168 h
Mus musculus [16] = test: Acute toxicity in Swiss albino mouse assessed as effect on haemoglobin levels at 5 mg/kg, po after 7 days (reference value: 12.29 +/- 0.53 g/dL); assay type: organism-based; conditions: in vivo, 168 h
Mus musculus [17] = test: Acute toxicity in Swiss albino mouse assessed as effect on SGOT levels at 1000 mg/kg, po after 7 days (reference value: 15.11 +/- 1.25 U/L); assay type: organism-based; conditions: in vivo, 168 h
Mus musculus [18] = test: Acute toxicity in Swiss albino mouse assessed as effect on RBC count at 50 mg/kg, po after 7 days (reference value: 7.61 +/- 0.54 10^6/mm3); assay type: organism-based; conditions: in vivo, 168 h
Mus musculus [19] = test: Acute toxicity in Swiss albino mouse assessed as effect on albumin levels at 300 mg/kg, po after 7 days (reference value: 3.53 +/- 0.35 mg/dL); assay type: organism-based; conditions: in vivo, 168 h
Mus musculus [20] = test: Acute toxicity in Swiss albino mouse assessed as effect on relative liver weight at 5 to 300 mg/kg, po after 7 days; assay type: organism-based; conditions: in vivo, 168 h; outline: as §1
Mus musculus [21] = test: Acute toxicity in Swiss albino mouse assessed as effect on haemoglobin levels at 300 mg/kg, po after 7 days (reference value: 12.29 +/- 0.53 g/dL); assay type: organism-based; conditions: in vivo, 168 h
Mus musculus [22] = test: Acute toxicity in Swiss albino mouse assessed as effect on SGPT levels at 1000 mg/kg, po after 7 days (reference value: 16.08 +/- 1.38 U/L); assay type: organism-based; conditions: in vivo, 168 h
Mus musculus [23] = test: Acute toxicity in Swiss albino mouse assessed as change in morbidity up to 300 mg/kg, po measured over 7 days; assay type: organism-based; conditions: in vivo, 168 h; outline: as §1
Mus musculus [24] = test: Acute toxicity in Swiss albino mouse assessed as effect on SGOT levels at 50 mg/kg, po after 7 days (reference value: 15.11 +/- 1.25 U/L); assay type: organism-based; conditions: in vivo, 168 h
[25] = biological target: DNA gyrase subunit A/DNA gyrase subunit B (Mycobacterium tuberculosis (strain ATCC 25618 / H37Rv), UniProt P9WG45+P9WG47); test: Inhibition of Mycobacterium tuberculosis DNA gyrase supercoiling activity using relaxed pBR322 as substrate after 30 mins by agarose gel electrophoresis; assay type: protein-complex assay
DNA gyrase subunit A/DNA gyrase subunit B, sequence (P9WG45 whole entry): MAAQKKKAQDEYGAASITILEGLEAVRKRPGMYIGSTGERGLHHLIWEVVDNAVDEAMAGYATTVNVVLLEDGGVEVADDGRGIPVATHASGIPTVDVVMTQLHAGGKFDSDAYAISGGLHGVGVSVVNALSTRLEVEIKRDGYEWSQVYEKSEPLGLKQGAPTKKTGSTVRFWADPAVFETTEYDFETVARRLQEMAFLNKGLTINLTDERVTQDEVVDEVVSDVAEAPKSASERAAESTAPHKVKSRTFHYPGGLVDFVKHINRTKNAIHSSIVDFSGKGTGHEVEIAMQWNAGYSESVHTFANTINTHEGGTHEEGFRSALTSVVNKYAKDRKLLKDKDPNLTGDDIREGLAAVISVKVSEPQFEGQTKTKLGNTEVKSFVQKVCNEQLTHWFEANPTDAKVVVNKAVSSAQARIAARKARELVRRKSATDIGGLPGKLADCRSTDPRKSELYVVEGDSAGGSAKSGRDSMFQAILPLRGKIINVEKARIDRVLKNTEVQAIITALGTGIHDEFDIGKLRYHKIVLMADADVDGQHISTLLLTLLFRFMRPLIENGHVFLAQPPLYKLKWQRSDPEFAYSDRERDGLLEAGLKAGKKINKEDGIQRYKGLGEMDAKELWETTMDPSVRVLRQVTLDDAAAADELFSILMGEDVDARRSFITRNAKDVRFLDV
DNA gyrase subunit A/DNA gyrase subunit B, sequence (P9WG47 whole entry): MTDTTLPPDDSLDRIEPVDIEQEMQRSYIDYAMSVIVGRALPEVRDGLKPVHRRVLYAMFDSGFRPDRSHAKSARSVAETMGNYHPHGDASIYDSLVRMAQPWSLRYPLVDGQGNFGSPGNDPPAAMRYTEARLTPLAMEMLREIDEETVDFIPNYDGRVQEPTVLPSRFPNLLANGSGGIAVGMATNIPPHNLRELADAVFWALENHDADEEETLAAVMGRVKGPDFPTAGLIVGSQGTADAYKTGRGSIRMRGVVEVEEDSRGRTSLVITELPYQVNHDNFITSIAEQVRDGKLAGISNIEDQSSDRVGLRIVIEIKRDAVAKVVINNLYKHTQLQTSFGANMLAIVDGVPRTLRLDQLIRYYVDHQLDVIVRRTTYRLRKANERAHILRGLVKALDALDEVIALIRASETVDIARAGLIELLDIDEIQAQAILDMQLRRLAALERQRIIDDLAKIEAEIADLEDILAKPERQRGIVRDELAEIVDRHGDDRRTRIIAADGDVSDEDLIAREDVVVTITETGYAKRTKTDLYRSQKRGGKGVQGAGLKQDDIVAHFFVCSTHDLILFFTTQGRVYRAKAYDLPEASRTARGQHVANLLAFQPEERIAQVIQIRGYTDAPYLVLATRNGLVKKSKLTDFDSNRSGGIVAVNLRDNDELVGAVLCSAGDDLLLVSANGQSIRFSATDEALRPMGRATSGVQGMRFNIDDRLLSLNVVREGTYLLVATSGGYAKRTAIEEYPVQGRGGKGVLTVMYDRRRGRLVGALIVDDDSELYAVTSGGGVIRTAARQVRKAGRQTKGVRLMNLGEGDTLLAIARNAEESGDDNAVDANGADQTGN

Mus musculus [26] = test: Acute toxicity in Swiss albino mouse assessed as depression at 1000 mg/kg, po measured over 7 days; assay type: organism-based; conditions: in vivo, 168 h; outline: as §1
Mus musculus [27] = test: Acute toxicity in Swiss albino mouse assessed as effect on serum protein levels at 50 mg/kg, po after 7 days (reference value: 0.10 +/- 0.004 mg/mL); assay type: organism-based; conditions: in vivo, 168 h
Mus musculus [28] = test: Acute toxicity in Swiss albino mouse assessed as effect on body weight at 1000 mg/kg, po after 7 days (reference value: 28.25 +/- 0.54 g); assay type: organism-based; conditions: in vivo, 168 h
Mus musculus [29] = test: Acute toxicity in Swiss albino mouse assessed as effect on SGPT levels at 300 mg/kg, po after 7 days (reference value: 16.08 +/- 1.38 U/L); assay type: organism-based; conditions: in vivo, 168 h
Mus musculus [30] = test: Acute toxicity in Swiss albino mouse assessed as effect on ALKP levels at 50 mg/kg, po after 7 days (reference value: 219.20 +/- 5.9 U/L); assay type: organism-based; conditions: in vivo, 168 h
Mus musculus [31] = test: Acute toxicity in Swiss albino mouse assessed as effect on triglyceride levels at 50 mg/kg, po after 7 days (reference value: 45.21 +/- 2.95 mg/dL); assay type: organism-based; conditions: in vivo, 168 h
Mus musculus [32] = test: Acute toxicity in Swiss albino mouse assessed as inactivity at 1000 mg/kg, po measured over 7 days; assay type: organism-based; conditions: in vivo, 168 h; outline: as §1
Mus musculus [33] = test: Acute toxicity in Swiss albino mouse assessed as effect on triglyceride levels at 5 mg/kg, po after 7 days (reference value: 45.21 +/- 2.95 mg/dL); assay type: organism-based; conditions: in vivo, 168 h
Mus musculus [34] = test: Acute toxicity in Swiss albino mouse assessed as effect on body weight at 50 mg/kg, po after 7 days (reference value: 28.25 +/- 0.54 g); assay type: organism-based; conditions: in vivo, 168 h
Mus musculus [35] = test: Acute toxicity in Swiss albino mouse assessed as effect on MDA levels per mg of tissue protein at 50 mg/kg, po after 7 days (reference value: 0.24 +/- 0.05 nmol); assay type: organism-based; conditions: in vivo, 168 h

With `COc1ccc2c(c1)nc(-c1ccccc1OC)n2Cc1ccccc1OC` the Activity (Mus musculus [1]) was 118.06 U/L, the Activity (Mus musculus [2]) was “Non-Toxic” and the Activity (Mus musculus [3]) was “Non-Toxic”. For the same molecule, the Activity (Mus musculus [4]) was 172.1 U/L, the Activity (Mus musculus [5]) was 2.89 mg/dL and the Activity (Mus musculus [6]) was 0.05 mg/mL. The Activity (Mus musculus [7]) was 3.58 mg/dL, the Activity (Mus musculus [8]) was “Non-Toxic” and the Activity (Mus musculus [9]) was 17.1 µmol. The Activity (Mus musculus [10]) was 0.09 mg/mL, the Activity (Mus musculus [11]) was 19.37 µmol and the Activity (Mus musculus [12]) was 15.26 U/L. For the same molecule, the Activity (Mus musculus [13]) was 91.48 mg/dL, the Activity (Mus musculus [14]) was “Non-Toxic” and the Activity (Mus musculus [15]) was 0.09 mg/mL. For the same molecule, the Activity (Mus musculus [16]) was 10.81 g/dL, the Activity (Mus musculus [17]) was 11.83 U/L and the Activity (Mus musculus [18]) was 7.44 10^6/mm3. The Activity (Mus musculus [19]) was 3.79 mg/dL, the Activity (Mus musculus [20]) was “Non-Toxic” and the Activity (Mus musculus [21]) was 11.51 g/dL. The Activity (Mus musculus [22]) was 11.72 U/L, the Activity (Mus musculus [23]) was “Non-Toxic” and the Activity (Mus musculus [24]) was 11.5 U/L. For the same molecule, the IC50 [25] was 358 µM, the Activity (Mus musculus [26]) was “Non-Toxic” and the Activity (Mus musculus [27]) was 0.09 mg/mL. For the same molecule, the Activity (Mus musculus [28]) was 22.86 g, the Activity (Mus musculus [29]) was 12.26 U/L and the Activity (Mus musculus [30]) was 171.7 U/L. The Activity (Mus musculus [31]) was 41.98 mg/dL, the Activity (Mus musculus [32]) was “Non-Toxic” and the Activity (Mus musculus [33]) was 48.61 mg/dL. For the same molecule, the Activity (Mus musculus [34]) was 27.61 g and the Activity (Mus musculus [35]) was 0.32 nmol.
